Results from ChEMBL document CHEMBL1132478, “Design and synthesis of novel alpha(1)(a) adrenoceptor-selective antagonists. 3. Approaches to eliminate opioid agonist metabolites by using substituted phenylpiperazine side chains” (J Med Chem, 1999).
“And” between values parts separate entries of the source, which are not always exact repeats. Equal entries are not always repeated.

Assays:
[1] = molecular target: T1, Alpha-1D adrenergic receptor (Homo sapiens, UniProt P25100); assay: In vitro binding affinity against Alpha-1D adrenergic receptor at recombinant human receptor.; conditions: in the assay text read “at recombinant human receptor” for “of human liver microsomes”
T1 sequence (P25100 whole entry): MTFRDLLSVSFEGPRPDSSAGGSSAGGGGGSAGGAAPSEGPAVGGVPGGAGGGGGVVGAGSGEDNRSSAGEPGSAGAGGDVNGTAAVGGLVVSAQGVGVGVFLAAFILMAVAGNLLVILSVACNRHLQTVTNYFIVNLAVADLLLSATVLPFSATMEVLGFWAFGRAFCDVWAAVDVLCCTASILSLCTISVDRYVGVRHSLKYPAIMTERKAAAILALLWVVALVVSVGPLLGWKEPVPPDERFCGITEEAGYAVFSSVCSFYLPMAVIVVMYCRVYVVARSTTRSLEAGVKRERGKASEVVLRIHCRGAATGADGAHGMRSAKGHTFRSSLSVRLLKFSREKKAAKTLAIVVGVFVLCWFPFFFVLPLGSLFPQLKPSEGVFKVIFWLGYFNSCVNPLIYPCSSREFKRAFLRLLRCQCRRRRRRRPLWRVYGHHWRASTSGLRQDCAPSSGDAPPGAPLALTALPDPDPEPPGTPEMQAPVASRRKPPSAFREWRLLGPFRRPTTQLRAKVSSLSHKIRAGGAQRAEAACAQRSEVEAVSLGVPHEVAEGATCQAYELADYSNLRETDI
How it was run: (§1)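 Radioligand displacement on membranes from cultured cells expressing recombinant human α1a, α1b or α1d adrenoceptors, using [³H]prazosin as radioligand; Ki values reported.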

[2] = molecular target: T2, Alpha-1A adrenergic receptor (Homo sapiens, UniProt P35348); assay: In vitro binding affinity against Alpha-1A adrenergic receptor […].; how it was run: as §1
T2 sequence (P35348 whole entry): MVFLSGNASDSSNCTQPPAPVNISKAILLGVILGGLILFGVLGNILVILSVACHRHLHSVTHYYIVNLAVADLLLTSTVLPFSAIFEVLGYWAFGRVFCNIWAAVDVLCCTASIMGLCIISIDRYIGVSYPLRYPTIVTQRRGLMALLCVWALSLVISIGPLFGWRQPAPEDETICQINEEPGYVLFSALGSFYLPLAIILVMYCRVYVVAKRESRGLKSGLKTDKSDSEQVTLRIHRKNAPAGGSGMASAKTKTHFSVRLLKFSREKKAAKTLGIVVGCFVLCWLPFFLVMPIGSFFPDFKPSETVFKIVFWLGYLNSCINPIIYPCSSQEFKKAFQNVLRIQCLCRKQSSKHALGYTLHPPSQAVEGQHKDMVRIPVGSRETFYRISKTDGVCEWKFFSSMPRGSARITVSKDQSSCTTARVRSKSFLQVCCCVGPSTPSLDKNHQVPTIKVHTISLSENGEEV

[3] = Fold selectivity against alpha 1A adrenergic receptor over alpha 2A, 2B and 2C adrenergic receptors
How it was run: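 Ki ratio derived from radioligand displacement at recombinant human adrenoceptors: α1a with [³H]prazosin, and α2a, α2b and α2c with [³H]rauwolscine, on membranes from cultured cells.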

[4] = molecular target: T3, Alpha-1B adrenergic receptor (Homo sapiens, UniProt P35368); assay: In vitro binding affinity against Alpha-1B adrenergic receptor at recombinant human receptor.
T3 sequence (P35368 whole entry): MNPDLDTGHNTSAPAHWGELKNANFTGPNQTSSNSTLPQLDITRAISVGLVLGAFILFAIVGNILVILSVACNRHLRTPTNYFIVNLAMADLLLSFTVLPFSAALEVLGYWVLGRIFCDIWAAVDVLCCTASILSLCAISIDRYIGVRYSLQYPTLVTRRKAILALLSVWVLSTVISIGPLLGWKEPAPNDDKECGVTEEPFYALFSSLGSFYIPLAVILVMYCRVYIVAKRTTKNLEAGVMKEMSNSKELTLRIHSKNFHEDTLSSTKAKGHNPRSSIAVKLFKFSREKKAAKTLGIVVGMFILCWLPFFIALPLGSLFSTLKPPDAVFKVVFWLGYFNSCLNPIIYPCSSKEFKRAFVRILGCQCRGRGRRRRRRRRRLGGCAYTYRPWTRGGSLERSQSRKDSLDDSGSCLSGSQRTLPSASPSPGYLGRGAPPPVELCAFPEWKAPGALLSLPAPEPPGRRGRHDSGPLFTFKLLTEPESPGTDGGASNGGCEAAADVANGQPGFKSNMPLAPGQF

Rattus norvegicus [5] = species: Rattus norvegicus; assay: Duration of action in rat.; type: ADME, organism-based; conditions: in vivo
How it was run: (§2)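 In rats, phenylephrine-induced contraction of the prostate was measured in vivo. Antagonist potency is expressed as AD₅₀ in µg/kg. Duration of action is given in hours.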

[6] = molecular target: T4, Alpha-1A adrenergic receptor (Rattus norvegicus) (UniProt P43140); assay: (§3) Binding affinity radioligand)
T4 sequence (whole entry): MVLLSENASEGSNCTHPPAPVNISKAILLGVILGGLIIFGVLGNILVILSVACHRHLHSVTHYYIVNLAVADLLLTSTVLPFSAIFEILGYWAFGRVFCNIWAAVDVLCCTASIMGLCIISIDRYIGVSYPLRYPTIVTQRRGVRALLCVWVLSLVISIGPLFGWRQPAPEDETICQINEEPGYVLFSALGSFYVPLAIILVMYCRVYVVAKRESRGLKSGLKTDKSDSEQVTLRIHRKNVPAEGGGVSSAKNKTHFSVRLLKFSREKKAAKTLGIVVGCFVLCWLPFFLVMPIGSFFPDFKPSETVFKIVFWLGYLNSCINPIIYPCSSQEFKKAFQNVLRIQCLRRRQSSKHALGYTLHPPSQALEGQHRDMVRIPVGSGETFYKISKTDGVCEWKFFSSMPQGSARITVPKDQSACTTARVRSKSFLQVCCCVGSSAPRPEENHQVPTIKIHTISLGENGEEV

[7] = molecular target: Adrenergic receptor alpha-1 (Rattus norvegicus) (UniProt P15823+P23944+P43140); assay: as §3; type: protein assay
Rattus norvegicus [8] = species: Rattus norvegicus; assay: Inhibition of phenylephrine induced contraction of the rat prostate.; type: functional, Prostate gland; how it was run: as §2
[9] = oral bioavailability in dog; type: ADME, organism-based, Canis lupus familiaris; conditions: in vivo
[10] = oral bioavailability in rat; type: ADME, organism-based; conditions: in vivo
How it was run: (§4)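 In rats, the compound was given at 3 mg/kg iv and 10 mg/kg po. Plasma AUC was measured for each route, with oral bioavailability and plasma half-life derived from the plasma profiles.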

[11] = Plasma half life in dog; type: ADME, organism-based, Canis lupus familiaris
[12] = Plasma half life in rat; type: ADME, organism-based; how it was run: as §4
Mu-type opioid receptor = Mu-type opioid receptor (Homo sapiens, UniProt P35372); assay: Binding affinity against opioid receptor using [3H]-DAMGO as radioligand.
Sequence of Mu-type opioid receptor (P35372 whole entry): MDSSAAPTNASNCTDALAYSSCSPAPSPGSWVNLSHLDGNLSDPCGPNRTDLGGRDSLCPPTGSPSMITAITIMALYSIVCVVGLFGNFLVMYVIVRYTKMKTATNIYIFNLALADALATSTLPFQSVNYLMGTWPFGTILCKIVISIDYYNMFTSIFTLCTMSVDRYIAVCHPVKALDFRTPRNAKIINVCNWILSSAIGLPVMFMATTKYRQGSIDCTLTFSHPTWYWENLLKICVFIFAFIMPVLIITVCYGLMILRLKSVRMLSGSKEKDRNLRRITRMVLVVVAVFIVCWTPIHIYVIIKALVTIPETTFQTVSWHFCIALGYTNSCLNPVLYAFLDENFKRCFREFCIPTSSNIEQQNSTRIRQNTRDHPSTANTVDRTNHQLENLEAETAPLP

Sequence of Adrenergic receptor alpha-1 (Rattus norvegicus) (P15823 whole entry, looked up, one chain of several): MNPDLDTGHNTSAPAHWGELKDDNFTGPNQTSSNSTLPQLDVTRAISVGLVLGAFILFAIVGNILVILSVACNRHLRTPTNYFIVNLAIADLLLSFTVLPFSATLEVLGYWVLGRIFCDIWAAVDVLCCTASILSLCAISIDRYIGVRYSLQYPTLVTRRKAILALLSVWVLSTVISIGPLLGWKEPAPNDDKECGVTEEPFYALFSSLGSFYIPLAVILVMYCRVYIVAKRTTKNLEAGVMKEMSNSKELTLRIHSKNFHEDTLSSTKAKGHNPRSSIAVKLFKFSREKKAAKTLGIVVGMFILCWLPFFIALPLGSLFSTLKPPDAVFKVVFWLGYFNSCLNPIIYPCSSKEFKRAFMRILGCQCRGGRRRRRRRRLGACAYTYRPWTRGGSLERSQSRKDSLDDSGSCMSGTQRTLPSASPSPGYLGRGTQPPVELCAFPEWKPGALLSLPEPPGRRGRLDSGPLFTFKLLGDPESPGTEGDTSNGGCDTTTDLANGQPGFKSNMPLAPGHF
Sequence of Adrenergic receptor alpha-1 (Rattus norvegicus) (P23944 whole entry, looked up, one chain of several): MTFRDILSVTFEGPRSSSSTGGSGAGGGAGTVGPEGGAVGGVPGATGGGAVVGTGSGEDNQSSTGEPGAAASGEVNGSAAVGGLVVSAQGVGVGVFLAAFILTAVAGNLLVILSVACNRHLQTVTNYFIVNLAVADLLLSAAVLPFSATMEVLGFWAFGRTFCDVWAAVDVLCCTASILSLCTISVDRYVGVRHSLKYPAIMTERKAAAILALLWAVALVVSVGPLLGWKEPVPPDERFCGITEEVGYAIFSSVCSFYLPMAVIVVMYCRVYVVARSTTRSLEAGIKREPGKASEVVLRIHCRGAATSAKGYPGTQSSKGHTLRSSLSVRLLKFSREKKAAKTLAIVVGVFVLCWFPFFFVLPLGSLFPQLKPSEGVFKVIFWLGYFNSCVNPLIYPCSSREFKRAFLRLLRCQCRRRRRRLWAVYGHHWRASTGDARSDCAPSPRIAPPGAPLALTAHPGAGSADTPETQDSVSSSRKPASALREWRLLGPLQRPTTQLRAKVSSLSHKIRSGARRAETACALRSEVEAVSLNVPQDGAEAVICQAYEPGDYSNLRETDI

| SMILES | Ki [1] | Ki [2] | Fold selectivity [3] | Ki [4] | also measured |
| --- | --- | --- | --- | --- | --- |
| COC(=O)C1=C(C)NC(=O)N(C(=O)NCCCN2CCN(c3ccccc3Cl)CC2)C1c1ccc(F)c(F)c1 (configuration not stated) | 14 nM | 0.2 nM | > 190 | 15 nM | – |
| CCC1=C(C(N)=O)C(c2ccc(F)c(F)c2)N(C(=O)NCCCN2CCC(C(=O)OC)(c3ccccc3)CC2)C(=O)N1 (configuration not stated) | – | – | > 3200 | – | Duration of action (Rattus norvegicus [5]): > 4 h; Kb [6]: 0.4 nM; Kb [7]: > 1000 nM; AD50 (Rattus norvegicus [8]): 0.02 mg/kg |
| COC(=O)C1=C(C)NC(=O)N(C(=O)NCCCN2CCN(c3ccccc3C(N)=O)CC2)C1c1cc(F)c(F)c(F)c1 (configuration not stated) | 140 nM | 0.3 nM | > 430 | 58 nM | – |
| COC(=O)C1=C(C)NC(=O)N(C(=O)NCCCN2CCN(c3ccc(OC)cc3)CC2)C1c1ccc(F)c(F)c1 (configuration not stated) | 480 nM | 14 nM | > 15 | 410 nM | – |
| COC(=O)C1=C(C)NC(=O)N(C(=O)NCCCN2CCN(c3ccc(Cl)cc3)CC2)C1c1ccc(F)c(F)c1 (configuration not stated) | 52 nM | 0.8 nM | > 65 | 17 nM | – |
| CCC1=C(C(=O)OC)C(c2ccc(F)cc2F)N(C(=O)NCCCN2CCN(c3ccccc3C(N)=O)CC2)C(=O)N1 (configuration not stated) | 91 nM | 0.1 nM | > 1900 | 32 nM | – |
| COC(=O)C1=C(C)NC(=O)N(C(=O)NCCCN2CCN(c3ccccc3C(N)=O)CC2)C1c1ccc(F)c(F)c1 (configuration not stated) | 250 nM and 310 nM | 0.12 nM and 0.26 nM | > 3000 | 190 nM and 135 nM | bioavailability [9]: 4%; bioavailability [10]: 13%; Duration of action (Rattus norvegicus [5]): > 4 h; half-life [11]: 2.4 h; half-life [12]: 2 h; Kb [6]: 0.3 nM; Ki (Mu-type opioid receptor): > 30000 nM; AD50 (Rattus norvegicus [8]): 0.022 mg/kg |
| COC(=O)C1=C(C)NC(=O)N(C(=O)NCCCN2CCN(c3ccccc3[N+](=O)[O-])C[C@H]2C)C1c1ccc(F)c(F)c1 (some centres not stated) | 28 nM | 0.05 nM | > 1600 | 13 nM | – |
| COC(=O)C1=C(C)NC(=O)N(C(=O)NCCCN2CCN(c3ccccc3)CC2)C1c1ccc(F)c(F)c1 (configuration not stated) | 21 nM | 0.2 nM | > 55 | 7.5 nM | – |
| CCC1=C(C(N)=O)C(c2ccc(F)cc2F)N(C(=O)NCCCN2CCN(c3ccccc3C(N)=O)CC2)C(=O)N1 (configuration not stated) | 1100 nM | 1.3 nM | > 600 | 720 nM | – |
| COC(=O)C1=C(C)NC(=O)N(C(=O)NCCCN2CCN(c3ccccc3[N+](=O)[O-])C[C@@H]2C)C1c1ccc(F)c(F)c1 (some centres not stated) | 34 nM | 0.02 nM | > 17000 | 49 nM | – |
| COC(=O)C1=C(C)NC(=O)N(C(=O)NCCCN2CCN(c3cccc(C(F)(F)F)c3)CC2)C1c1ccc(F)c(F)c1 (configuration not stated) | 120 nM | 4.9 nM | > 60 | 43 nM | – |
| COC(=O)C1=C(C)NC(=O)N(C(=O)NCCCN2CCN(c3cccc([N+](=O)[O-])c3)CC2)C1c1ccc(F)c(F)c1 (configuration not stated) | 340 nM | 12 nM | > 40 | 150 nM | – |
| CC(=O)C1=C(C)NC(=O)N(C(=O)NCCCN2CCN(c3ccccc3C(N)=O)CC2)C1c1cc(F)c(F)c(F)c1 (configuration not stated) | 390 nM | 0.4 nM | > 160 | 220 nM | – |
| COC(=O)C1=C(C)NC(=O)N(C(=O)NCCCN2CCN(c3ccc(OC)cc3C)CC2)C1c1ccc(F)c(F)c1 (configuration not stated) | 610 nM | 16 nM | > 20 | 510 nM | – |
| COC(=O)C1=C(C)NC(=O)N(C(=O)NCCCN2CCN(c3ccc(C(C)=O)cc3)CC2)C1c1ccc(F)c(F)c1 (configuration not stated) | 1800 nM | 430 nM | > 2 | 1300 nM | – |

The remaining molecules from weak to strong by Ki [4], led by results:

| Ki [1] | Ki [2] | Fold selectivity [3] | Ki [4] | SMILES | also measured |
| --- | --- | --- | --- | --- | --- |
| 290 nM | 0.7 nM | > 70 | 170 nM | CC(=O)C1=C(C)NC(=O)N(C(=O)NCCCN2CCN(c3ccccc3C(N)=O)CC2)C1c1ccc(F)c(F)c1 (configuration not stated) | – |
| 190 nM | 0.1 nM | > 660 | 130 nM | COCC1=C(C(=O)OC)C(c2cc(F)c(F)cc2F)N(C(=O)NCCCN2CCN(c3ccccc3C(N)=O)CC2)C(=O)N1 (configuration not stated) | – |
| 140 nM | 0.1 nM | > 4500 | 100 nM | COCC1=C(C(=O)OC)C(c2ccc(F)c(F)c2)N(C(=O)NCCCN2CCN(c3ccccc3C(N)=O)CC2)C(=O)N1 (configuration not stated) | – |
| 30 nM | 0.2 nM | > 85 | 25 nM | COC(=O)C1=C(C)NC(=O)N(C(=O)NCCCN2CCN(c3ccccc3C(=O)OC)CC2)C1c1ccc(F)c(F)c1 (configuration not stated) | – |
| 32 nM | 0.01 nM | > 23000 | 23 nM | COC(=O)C1=C(C)NC(=O)N(C(=O)NCCCN2CCN(c3ccccc3[N+](=O)[O-])CC2)C1c1ccc(F)c(F)c1 (configuration not stated) | – |
| 31 nM | 0.1 nM | > 360 | 18 nM | COC(=O)C1=C(C)NC(=O)N(C(=O)NCCCN2CCN(c3ccccc3OC)CC2)C1c1ccc(F)c(F)c1 (configuration not stated) | – |
| 9.8 nM | 0.3 nM | > 110 | 17 nM | COC(=O)C1=C(C)NC(=O)N(C(=O)NCCCN2CCN(c3ccccc3C)CC2)C1c1ccc(F)c(F)c1 (configuration not stated) | – |
| 31 nM | 0.6 nM | > 65 | 16 nM | COC(=O)C1=C(C)NC(=O)N(C(=O)NCCCN2CCN(c3ccccc3O)CC2)C1c1ccc(F)c(F)c1 (configuration not stated) | – |
| 12 nM and 15 nM | 0.1 nM and 0.08 nM | > 1300 | 15 nM | COC(=O)C1=C(C)NC(=O)N(C(=O)NCCCN2CCN(c3ccccc3C#N)CC2)C1c1ccc(F)c(F)c1 (configuration not stated) | – |
| 14 nM | 0.1 nM | > 210 | 8.8 nM | CCOc1ccccc1N1CCN(CCCNC(=O)N2C(=O)NC(C)=C(C(=O)OC)C2c2ccc(F)c(F)c2)CC1 (configuration not stated) | – |
| 37 nM | 0.7 nM | > 195 | 8.4 nM | COC(=O)C1=C(C)NC(=O)N(C(=O)NCCCN2CCN(c3cccc(Cl)c3)CC2)C1c1ccc(F)c(F)c1 (configuration not stated) | – |
